From PubChem BioAssay
T cruzi growth-1 – T. cruzi intracellular proliferation inhibitors, primary screen, cell-based, beta-gal Tulahuen parasites, NIH3T3 host, luminescence; T. cruzi beta-gal in NIH3T3, GalScreen luminescence, 90 h; inhibition, % at 8.34 µM; 77,000 tested, 5.9% active; AID 624255, 2012;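 active = mean inhibition above about 93%, with at least 55% of replicates each passing it, limit read from the data, passing the limit was not always enough; inconclusive = only one of those two conditions holds; inactive = neither condition holds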
IDH1 mut inh – inhibitors of IDH1 R132H reductase, primary screen, biochemical, plate reader, single point | 70,000 tested, 0.18% active | inhibition, % at 10 µM | AID 624101, 2012 | diaphorase/resazurin fluorescence, 60 min | Isocitrate dehydrogenase [NADP] cytoplasmic (Homo sapiens), O75874; in the data active = inhibition above about 34%; inconclusive = no clear call, values can overlap the other calls; inactive = below about 11%;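 note: 0% = DMSO and 100% = no enzyme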
Target sequence (O75874 whole entry R132H): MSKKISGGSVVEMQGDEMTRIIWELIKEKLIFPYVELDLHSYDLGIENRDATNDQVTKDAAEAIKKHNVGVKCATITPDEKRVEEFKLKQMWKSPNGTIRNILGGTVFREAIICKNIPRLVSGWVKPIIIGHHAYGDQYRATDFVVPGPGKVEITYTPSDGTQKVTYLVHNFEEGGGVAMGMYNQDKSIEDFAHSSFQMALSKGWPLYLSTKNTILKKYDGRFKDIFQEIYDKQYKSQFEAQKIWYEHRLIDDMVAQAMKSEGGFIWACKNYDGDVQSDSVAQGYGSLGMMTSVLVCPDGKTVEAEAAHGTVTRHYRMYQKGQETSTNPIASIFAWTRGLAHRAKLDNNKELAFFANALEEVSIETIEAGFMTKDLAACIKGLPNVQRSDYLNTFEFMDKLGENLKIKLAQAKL
KDM4C inh – inhibitors of GASC-1 (KDM4C) histone demethylase, primary screen, biochemical, single concentration HTS | GST-KDM4C 2-372, H3K9me3 peptide, LANCE TR-FRET | inhibition, % at 12.5 µM | AID 720574, 2013 | 96,000 tested, 0.15% active;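 active = mean replicate inhibition above about 25%, with at least 55% of replicates also reaching it, limit read from the data, passing the limit was not always enough; inconclusive = only one of those two conditions met; inactive = neither condition met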
Target sequence (Q9H3R0 2-372 limits assumed): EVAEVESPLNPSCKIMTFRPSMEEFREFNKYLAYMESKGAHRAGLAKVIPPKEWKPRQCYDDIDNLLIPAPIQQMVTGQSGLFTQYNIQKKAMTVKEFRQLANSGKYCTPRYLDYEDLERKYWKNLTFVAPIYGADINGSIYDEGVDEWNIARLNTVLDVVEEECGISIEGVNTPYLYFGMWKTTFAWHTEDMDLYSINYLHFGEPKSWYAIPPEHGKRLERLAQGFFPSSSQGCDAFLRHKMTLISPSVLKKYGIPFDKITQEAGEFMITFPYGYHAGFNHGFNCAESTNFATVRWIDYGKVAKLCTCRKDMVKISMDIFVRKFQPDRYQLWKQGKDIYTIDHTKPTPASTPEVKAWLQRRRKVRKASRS
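System – N-terminal GST-fused human GASC-1 (KDM4C) fragment, residues 2-372 · Input – enzyme final amount 10 nM · Technique – LANCE TR-FRET, Eu antibody, ULight-streptavidin, EDTA, ex 340 nm, em 618/671 nm · Medium – HEPES buffer, pH 7.5, plus ascorbate · Incubation – enzyme reaction 30 min, then detection 60 min, both room temperature · Reagent – H3K9me3 peptide with Fe(II)/2OG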
T cruzi growth-2 – T. cruzi intracellular proliferation inhibitors, confirmation, cell-based, NIH3T3 host, beta-gal parasite, luminescence, cherry-pick. shares compounds with T cruzi growth-1. T. cruzi beta-gal in NIH3T3, GalScreen luminescence, 90 h. inhibition, % at 8.35 µM. 5,600 tested, 72% active;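 active = mean replicate inhibition above about 95% and at least 55% of replicates individually reaching it, limit read from the data; inconclusive = only one of the two criteria is met; inactive = neither criterion is met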
T cruzi growth-3 – inhibitors of intracellular T. cruzi replication, confirmation, NIH3T3 host cells, beta-gal parasites, cherry-pick, set 2; shares compounds with T cruzi growth-1; T. cruzi beta-gal in NIH3T3, GalScreen luminescence, 90 h; inhibition, % at 2.09 µM; 5,600 tested, 21% active; AID 651740, 2012;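 active = mean inhibition above about 95%, with at least 55% of replicates also reaching it, limit read from the data; inconclusive = meets just one of the two conditions; inactive = meets neither condition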;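 note: plate controls were neutral control median for no effect and positive control median for full effect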
NIH3T3 tox – cytotoxicity in mouse NIH/3T3 fibroblasts, confirmation, cytotoxicity control for T. cruzi proliferation inhibitor project, cell-based, cherry-pick, single point. shares compounds with T cruzi growth-1. NIH/3T3 viability, CellTiter-Glo ATP luminescence, 90 h. cytotoxicity (signal decrease), % at 8.35 µM. 5,600 tested, 14% active;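 active = mean signal decrease across replicates above about 35% based on untreated-well scatter, with enough replicates individually passing, limit read from the data; inconclusive = no rule stated though some were filed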;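 note: 0% = median of neutral control wells and 100% = median of positive control wells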
3T3 cytotox 2 – NIH/3T3 fibroblast cytotoxicity, confirmation, cytotoxicity control, cell-based, cherry-pick, single point, set 2; inhibition, % at 24.9 µM; NIH/3T3 viability, CellTiter-Glo ATP luminescence, 90 h; shares compounds with T cruzi growth-1; 5,600 tested, 56% active; AID 651744, 2012;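 active = mean loss of cell viability signal at or above a set limit, and enough replicates individually reaching it; inconclusive = meets only the mean limit or only the replicate share; inactive = meets neither condition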;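 note: 0% = median of neutral control wells and 100% = median of positive control wells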
Numbers without * were called inactive; ? = inconclusive; · = not tested or not shown; + = active, no number. Shown is part of a subset that was picked to be rich in hits.

SMILES | T cruzi growth-1 | IDH1 mut inh | KDM4C inh | T cruzi growth-2 | T cruzi growth-3 | NIH3T3 tox | 3T3 cytotox 2
C[C@H]1CN([C@@H](C)CO)C(=O)c2cc(NC(=O)Nc3ccc(C(F)(F)F)cc3)ccc2O[C@@H]1CN(C)S(=O)(=O)c1cccs1 | 90 | 0 | 0 | · | · | · | ·
O=C(C[C@H]1CC[C@H]2[C@@H](COC[C@H](O)CN2Cc2cccc(C(F)(F)F)c2)O1)NCc1ccc(Cl)cc1 | 128* | · | -1 | 107* | 54 | 25 | ?
C[C@@H]1CN([C@H](C)CO)S(=O)(=O)c2ccc(C#Cc3ccccc3)cc2O[C@@H]1CN(C)S(=O)(=O)c1cn(C)cn1 | 42 | 0 | -1 | · | · | · | ·
CCc1csc(N2[C@H](C#N)[C@H](c3ccc(C4=CCCC4)cc3)[C@H]2CO)n1 | 103* | · | -2 | 103* | 29 | -5 | 20
COc1ccc(NC(=O)COc2ccc([N+](=O)[O-])cc2)c(OC)c1 | · | 0 | · | · | · | · | ·
Cc1noc(C)c1S(=O)(=O)Nc1ccc2c(c1)C(=O)N([C@H](C)CO)C[C@@H](C)[C@H](CN(C)Cc1ccc(C(=O)O)cc1)OCCCC[C@@H](C)O2 | 43 | · | 1 | · | · | · | ·
C[C@@H]1CN([C@H](C)CO)C(=O)c2cc(-c3cncnc3)cnc2O[C@H]1CN(C)Cc1ccc(Oc2ccccc2)cc1 | · | -5 | -1 | · | · | · | ·
O=C(CC(F)(F)F)N1C[C@@H]2[C@H](c3ccccc31)[C@@H](CO)N2C(=O)c1ccncc1 | -40 | · | 4 | · | · | · | ·
O=S(=O)(Cc1ccccc1)N1CCCCN2[C@H](CO)[C@H](c3ccc(-c4cccnc4)cc3)[C@@H]2C1 | 89 | · | 0 | · | · | · | ·
COCC(=O)NC[C@@H]1N[C@@H](CO)[C@H]1c1ccc(C2=CCCC2)cc1 | -1 | · | 5 | · | · | · | ·
O=C(CCCCC(=O)N/N=C/CCC1CCCCC1)NO | · | 3 | · | · | · | · | ·
COc1ccc(NC(=O)Nc2ccc3c(c2)[C@H]2C[C@H](CC(=O)NCC(F)(F)F)O[C@@H](CO)[C@H]2O3)cc1 | -55 | 0 | 0 | · | · | · | ·
N#Cc1cccc(-c2ccc([C@@H]3[C@@H](CO)N4CCCCN(C(=O)Nc5cccc(F)c5)C[C@@H]34)cc2)c1 | 104* | · | 0 | 110* | 72 | 28 | 87*
Cc1ccc(S(=O)(=O)N(C)C[C@H]2Oc3cc(C4=CCCC4)ccc3S(=O)(=O)N([C@H](C)CO)C[C@@H]2C)cc1 | · | 1 | -3 | · | · | · | ·
C[C@@H]1CCCCO[C@@H](CN(C)Cc2ccccc2)[C@H](C)CN([C@H](C)CO)C(=O)c2cc(NS(=O)(=O)c3ccc(F)cc3)ccc2O1 | 81 | · | 0 | · | · | · | ·
CN1c2ccc(-c3ccc(F)cc3)cc2[C@@H]2[C@@H](CCN2C(=O)Cc2ccccn2)[C@H]1CO | 10 | · | 0 | · | · | · | ·
COc1cccc(-c2ccc([C@H]3[C@H]4CNCC(=O)N4[C@H]3CO)cc2)c1 | · | · | 1 | · | · | · | ·
C[C@H]1CCCCO[C@H](CN(C)C(=O)Nc2ccc(C(F)(F)F)cc2)[C@@H](C)CN([C@@H](C)CO)C(=O)c2cc(NC(=O)Nc3ccc4c(c3)OCO4)ccc2O1 | 107* | · | -1 | 102* | 110* | 13 | -3
Cc1ccc(-c2nn3c(C)nnc3s2)cc1NC(=O)C(C)Oc1ccc(Cl)cc1Cl (centres undefined) | · | 0 | · | · | · | · | ·
CCC(=O)Nc1ccc2c(c1)C(=O)N(C)C[C@H](OC)[C@@H](C)CN(C(=O)c1ccccc1F)[C@@H](C)CO2 | 2 | 0 | 1 | · | · | · | ·
C[C@H](CO)N1C[C@H](C)[C@H](CN(C)Cc2ccc(Oc3ccccc3)cc2)Oc2ccc(NC(=O)c3ccncc3)cc2CC1=O | 102* | -1 | -1 | 102* | 52 | 26 | 103*
COc1ccc(NC(=O)Nc2ccc3c(c2)C(=O)N([C@H](C)CO)C[C@@H](C)[C@H](CN(C)C(=O)Nc2ccccc2)OCCCC[C@@H](C)O3)cc1 | ? | 1 | 0 | · | · | · | ·
CCCNC(=O)Nc1ccc2c(c1)OC[C@@H](C)N(C(=O)C1CCC1)C[C@H](C)[C@@H](OC)CN(C)C2=O | 6 | 0 | 1 | · | · | · | ·
CC(=O)N1CCCCN2[C@H](CO)[C@H](c3ccc(-c4cccc(C)c4)cc3)[C@@H]2C1 | 78 | · | -1 | · | · | · | ·
CC(C)NC(=O)N(C)C[C@H]1Oc2ccc(NC(=O)C3CC3)cc2CC(=O)N([C@@H](C)CO)C[C@H]1C | 51 | -2 | 0 | · | · | · | ·
SMILES | T cruzi growth-1 | IDH1 mut inh | KDM4C inh | T cruzi growth-2 | T cruzi growth-3 | NIH3T3 tox | 3T3 cytotox 2
CN(C)CC(=O)N1[C@H](C(=O)NC2CCC2)[C@@H](CO)[C@@H]2Cn3c(ccc(-c4ccccc4)c3=O)[C@@H]21 | + | · | 2 | 60 | -20 | -13 | -24
C[C@@H]1CN([C@H](C)CO)C(=O)c2cc(C#CCc3ccccc3)cnc2O[C@@H]1CN(C)Cc1cccc(F)c1 | -5 | 0 | 0 | · | · | · | ·
CC(C)NC(=O)Nc1ccc2c(c1)C(=O)N([C@@H](C)CO)C[C@@H](C)[C@@H](CN(C)S(=O)(=O)c1ccc(Cl)cc1)OCCCC[C@@H](C)O2 | 108* | 4 | 1 | 101* | 41 | -13 | 0
C[C@@H]1CN([C@@H](C)CO)C(=O)Cc2cc(N(C)C)ccc2O[C@@H]1CN(C)Cc1ccccc1 | -37 | -1 | 14 | · | · | · | ·
C[C@@H]1CN([C@H](C)CO)C(=O)Cc2cc(NS(=O)(=O)c3ccc(F)cc3)ccc2O[C@H]1CN(C)Cc1ccncc1 | -22 | 8 | 3 | · | · | · | ·
C[C@@H]1CCCCO[C@@H](CN(C)Cc2ccc(Cl)c(Cl)c2)[C@H](C)CN([C@H](C)CO)C(=O)c2cc(NC(=O)c3ccccc3)ccc2O1 | · | · | 0 | · | · | · | ·
COCC(=O)N(C)C[C@H]1[C@H](c2ccccc2)[C@H](CO)N1C(=O)NC(C)C | 54 | · | -2 | · | · | · | ·
C[C@H]1CN([C@@H](C)CO)C(=O)Cc2cc(NS(=O)(=O)c3ccc(Cl)cc3)ccc2O[C@@H]1CN(C)Cc1ccc2c(c1)OCO2 | 107* | 2 | -1 | 98* | 17 | -1 | 6
CCCC#Cc1ccc2c(c1)O[C@H](CN(C)Cc1cccnc1)[C@@H](C)CN([C@H](C)CO)S2(=O)=O | 123* | -4 | 1 | 106* | 104* | 32 | 92*
Cc1noc(C)c1S(=O)(=O)Nc1ccc2c(c1)C(=O)N([C@@H](C)CO)C[C@@H](C)[C@H](CN(C)Cc1ccc(C(F)(F)F)cc1)OCCCC[C@@H](C)O2 | 108* | · | 0 | 103* | 116* | -51 | 105*
